The values that follow come from ChEMBL document CHEMBL1208762, “Enhanced selectivity profile of pyrazole-urea based DFG-out p38alpha inhibitors” (Bioorg Med Chem Lett, 2010).

Data set [1] concerns the target T1, Mitogen-activated protein kinase 14 (Homo sapiens, UniProt Q16539). The data set is described as follows: Inhibition of active p38alpha. Put shortly:
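Compound preincubated with active p38α; kinase activity then read by adding MK2 and its substrate (cascade format). IC50 is the mean of three experiments, SD <15%.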

Data set [2] has as its target T1, Mitogen-activated protein kinase 14. Put plainly: Inhibition of unactive p38alpha. Put shortly: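 Unactive p38α preincubated with compound, then activated by MKK6 and diluted into an MK2 plus substrate mixture (cascade format). IC50 is the mean of three experiments, SD <15%.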
In the next data set the target is hERG (KCNH2) (Homo sapiens, UniProt Q12809). The data set is described as follows: Displacement of [3H]dofetilide from human ERG at 10 uM. The conditions noted are these: probe [3H]dofetilide. On the technique in general: Loss of bound radioactivity is the signal in a displacement assay; it reports binding, not function.
hERG (KCNH2), sequence (Q12809 whole entry): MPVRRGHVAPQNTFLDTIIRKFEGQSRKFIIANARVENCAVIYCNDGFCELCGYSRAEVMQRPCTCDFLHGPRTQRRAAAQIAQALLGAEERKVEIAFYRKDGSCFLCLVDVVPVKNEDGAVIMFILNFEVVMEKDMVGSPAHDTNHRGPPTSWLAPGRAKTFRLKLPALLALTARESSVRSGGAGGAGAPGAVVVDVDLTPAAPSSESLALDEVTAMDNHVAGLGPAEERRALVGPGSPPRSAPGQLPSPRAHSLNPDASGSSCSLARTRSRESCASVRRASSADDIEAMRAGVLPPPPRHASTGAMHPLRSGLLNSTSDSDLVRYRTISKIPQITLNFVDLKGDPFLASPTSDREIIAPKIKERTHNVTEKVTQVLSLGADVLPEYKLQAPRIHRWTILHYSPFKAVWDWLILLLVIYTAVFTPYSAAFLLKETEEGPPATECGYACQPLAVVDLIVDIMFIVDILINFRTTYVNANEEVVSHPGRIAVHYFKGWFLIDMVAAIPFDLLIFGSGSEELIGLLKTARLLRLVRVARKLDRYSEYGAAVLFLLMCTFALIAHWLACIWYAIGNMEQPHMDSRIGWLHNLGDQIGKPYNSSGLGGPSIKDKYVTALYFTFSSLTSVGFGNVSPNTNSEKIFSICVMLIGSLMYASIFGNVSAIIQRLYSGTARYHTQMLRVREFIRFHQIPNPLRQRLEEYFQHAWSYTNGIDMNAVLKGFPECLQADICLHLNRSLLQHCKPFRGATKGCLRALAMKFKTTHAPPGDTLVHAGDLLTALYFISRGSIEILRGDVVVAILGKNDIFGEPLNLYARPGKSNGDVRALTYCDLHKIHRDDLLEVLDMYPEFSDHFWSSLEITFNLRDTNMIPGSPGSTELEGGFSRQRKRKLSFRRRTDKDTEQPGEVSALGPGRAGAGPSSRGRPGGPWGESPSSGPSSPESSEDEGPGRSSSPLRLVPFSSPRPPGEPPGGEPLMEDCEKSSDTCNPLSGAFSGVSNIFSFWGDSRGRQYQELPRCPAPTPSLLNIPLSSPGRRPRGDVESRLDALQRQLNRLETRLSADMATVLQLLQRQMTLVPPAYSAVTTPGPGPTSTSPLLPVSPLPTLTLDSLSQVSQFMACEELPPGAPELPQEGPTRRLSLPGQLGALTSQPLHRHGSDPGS
The next data set concerns the target CYP3A4 (Homo sapiens, UniProt P08684). The data set is described as follows: Inhibition of CYP3A4 at 3 uM. It counts as ADME. In short, it runs like this:
(§1)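 Compound tested at 3 µM against a cocktail of CYP1A2, 2C9, 2D6 and 3A4; the result is given as % inhibition for each isoform.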

The next data set has as its target CYP2D6 (Homo sapiens, UniProt P10635). Put plainly: Inhibition of CYP2D6 at 3 uM. The class given is ADME. In short, it runs like this:
as §1

Data set [3] can be described thus: Permeability of the compound by PAMPA method. The class given is ADME. On the technique in general: The PAMPA barrier holds no transporters, so it reflects passive diffusion.
For the next data set, the target named is T2, CYP1A2 (Homo sapiens, UniProt P05177).
T2 sequence (P05177 whole entry): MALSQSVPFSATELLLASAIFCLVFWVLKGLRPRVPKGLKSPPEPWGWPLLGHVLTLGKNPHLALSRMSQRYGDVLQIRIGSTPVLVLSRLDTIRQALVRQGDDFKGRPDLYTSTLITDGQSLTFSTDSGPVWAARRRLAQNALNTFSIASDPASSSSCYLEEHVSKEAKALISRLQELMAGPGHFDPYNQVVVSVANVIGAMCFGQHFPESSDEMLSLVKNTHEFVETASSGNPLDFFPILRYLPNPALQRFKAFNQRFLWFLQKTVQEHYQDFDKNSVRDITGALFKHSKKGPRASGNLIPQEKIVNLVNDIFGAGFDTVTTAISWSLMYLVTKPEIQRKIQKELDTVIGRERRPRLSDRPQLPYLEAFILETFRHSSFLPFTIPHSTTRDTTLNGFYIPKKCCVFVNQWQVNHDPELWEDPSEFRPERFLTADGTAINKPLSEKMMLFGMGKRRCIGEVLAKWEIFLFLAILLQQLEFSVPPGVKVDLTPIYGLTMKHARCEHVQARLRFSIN
The data set is described as follows: Inhibition of CYP1A2 at 3 uM. It counts as ADME. Put shortly:
as §1

A short description of data set [4]: Solubility of the compound in phosphate buffer at pH 6.5 by turbidimetric. The class given is physicochemical. Put shortly:
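Kinetic solubility measured turbidimetrically in phosphate buffer at pH 6.5. The value is reported as a range between the minimum and maximum kinetic solubility, in µM.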

The target in a further data set is CYP2C9 (Homo sapiens, UniProt P11712). Put plainly: Inhibition of CYP2C9 at 3 uM. It counts as ADME. Put shortly: as §1
CYP2C9, sequence (P11712 whole entry): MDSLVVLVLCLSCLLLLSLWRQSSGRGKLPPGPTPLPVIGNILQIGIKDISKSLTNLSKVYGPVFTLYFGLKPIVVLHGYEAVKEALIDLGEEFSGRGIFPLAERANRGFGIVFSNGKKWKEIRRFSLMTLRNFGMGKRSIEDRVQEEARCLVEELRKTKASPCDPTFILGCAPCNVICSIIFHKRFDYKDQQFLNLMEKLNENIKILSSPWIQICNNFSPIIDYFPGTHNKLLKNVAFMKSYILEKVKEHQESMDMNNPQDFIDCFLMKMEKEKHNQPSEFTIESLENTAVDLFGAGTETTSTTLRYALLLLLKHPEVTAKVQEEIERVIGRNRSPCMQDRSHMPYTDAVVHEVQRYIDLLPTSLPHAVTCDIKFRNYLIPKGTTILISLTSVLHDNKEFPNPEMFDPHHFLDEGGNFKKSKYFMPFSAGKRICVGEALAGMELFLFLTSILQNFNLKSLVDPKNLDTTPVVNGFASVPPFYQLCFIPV

Values after ≈ are worked out from the molar mass of the structure shown.

CYP2D6, sequence (P10635 whole entry): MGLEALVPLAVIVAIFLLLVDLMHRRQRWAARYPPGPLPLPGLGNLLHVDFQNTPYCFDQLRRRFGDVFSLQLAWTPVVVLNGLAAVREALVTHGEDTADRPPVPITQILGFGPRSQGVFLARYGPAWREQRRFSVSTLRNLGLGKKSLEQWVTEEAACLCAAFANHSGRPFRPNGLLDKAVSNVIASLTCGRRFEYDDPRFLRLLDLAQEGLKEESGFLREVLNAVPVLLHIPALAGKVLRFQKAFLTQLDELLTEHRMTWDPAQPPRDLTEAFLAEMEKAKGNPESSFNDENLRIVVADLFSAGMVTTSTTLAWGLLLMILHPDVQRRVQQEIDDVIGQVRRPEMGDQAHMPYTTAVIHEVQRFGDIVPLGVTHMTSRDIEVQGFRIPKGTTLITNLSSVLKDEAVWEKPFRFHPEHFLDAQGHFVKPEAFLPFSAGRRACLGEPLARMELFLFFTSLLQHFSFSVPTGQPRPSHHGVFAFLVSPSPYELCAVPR
T1 sequence (Q16539 whole entry): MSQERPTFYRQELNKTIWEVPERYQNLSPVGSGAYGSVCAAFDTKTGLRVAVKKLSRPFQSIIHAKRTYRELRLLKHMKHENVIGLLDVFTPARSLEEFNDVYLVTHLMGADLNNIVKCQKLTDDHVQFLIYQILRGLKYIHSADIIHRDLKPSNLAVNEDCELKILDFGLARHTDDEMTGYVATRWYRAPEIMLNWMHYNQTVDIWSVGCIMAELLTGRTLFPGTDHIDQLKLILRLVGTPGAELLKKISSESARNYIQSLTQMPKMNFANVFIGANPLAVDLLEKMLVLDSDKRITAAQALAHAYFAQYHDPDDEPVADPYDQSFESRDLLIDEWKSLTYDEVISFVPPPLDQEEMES
CYP3A4, sequence (P08684 whole entry, canonical isoform): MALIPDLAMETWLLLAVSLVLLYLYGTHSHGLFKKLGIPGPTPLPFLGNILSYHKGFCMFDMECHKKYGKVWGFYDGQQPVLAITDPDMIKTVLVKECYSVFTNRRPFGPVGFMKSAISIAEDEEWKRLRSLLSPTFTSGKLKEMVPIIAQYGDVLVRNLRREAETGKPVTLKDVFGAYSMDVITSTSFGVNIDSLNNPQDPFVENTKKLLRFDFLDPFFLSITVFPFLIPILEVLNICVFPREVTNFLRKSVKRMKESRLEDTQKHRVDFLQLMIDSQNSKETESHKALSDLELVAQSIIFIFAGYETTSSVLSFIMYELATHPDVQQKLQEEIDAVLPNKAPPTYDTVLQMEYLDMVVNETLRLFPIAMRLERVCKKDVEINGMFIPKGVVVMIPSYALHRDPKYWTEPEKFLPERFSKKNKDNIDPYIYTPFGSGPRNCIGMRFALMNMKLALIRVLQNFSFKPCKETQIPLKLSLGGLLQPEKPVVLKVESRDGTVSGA

On to `CC(C)(C)c1cc(NC(=O)Nc2ccccc2)n(-c2cccc(CN)c2)n1`, for which the half-maximal inhibitory concentration (IC50) in [1] is over 16700 nM; in data set [2], 2850 nM.

Regarding `CC(C)(C)c1cc(NC(=O)Nc2ccccc2)n(-c2cccc(CNC(=O)CN)c2)n1`, the IC50 in data set [1] was determined as 2300 nM; in data set [2], 176 nM.

Turning to `COC(=O)NCC(=O)NCc1cccc(-n2nc(C(C)(C)C)cc2NC(=O)Nc2ccccc2)c1`, the IC50 in [1] is 287 nM; in [2] it was 176 nM.

`CC(C)(C)c1cc(NC(=O)Nc2ccccc2)n(-c2cccc(CNC(=O)CNC=O)c2)n1`: the IC50 in data set [1] turned out to be 332 nM; in [2], 68 nM.

As for `CC(=O)NCC(=O)NCc1cccc(-n2nc(C(C)(C)C)cc2NC(=O)Nc2ccccc2)c1`, on hERG (KCNH2), the inhibition at 10 µM is -11%. Besides, the inhibition at 3 µM on CYP3A4 turned out to be 0%; against CYP2D6, 2%; against CYP1A2, 5%; at CYP2C9, 0%. The same compound gave a Papp in [3] of 7.38 ×10⁻⁶ cm/s. For the same compound, the values for the IC50 in data set [1] and in data set [2] were 34 nM and 6 nM, respectively. This compound registered a kinetic solubility in data set [4] of over 200 µM.

With `CC(C)(C)c1cc(NC(=O)Nc2ccccc2)n(-c2cccc(CNC(=O)CNC(=O)c3ccccc3)c2)n1`, the concentration for half-maximal inhibition (IC50) in [1] is 441 nM; in [2], 169 nM.

Consider `CC(C)(C)c1cc(NC(=O)Nc2ccccc2)n(-c2cccc(CNC(=O)CNC(=O)c3cccnc3)c2)n1`, for which the results for the half-inhibitory concentration (IC50) in data set [1] and in [2] were 205 nM and 51 nM, respectively.

Regarding `Cc1cc(C(=O)NCC(=O)NCc2cccc(-n3nc(C(C)(C)C)cc3NC(=O)Nc3ccccc3)c2)no1`, the results for the 50% inhibitory concentration (IC50) in [1] and in data set [2] were 243 nM and 38 nM, respectively.

As to `CC(C)(C)c1cc(NC(=O)Nc2ccccc2)n(-c2cccc(CNC(=O)CNC(=O)c3ccco3)c2)n1`, the 50% inhibitory concentration (IC50) in data set [1] was found to be 88 nM; in [2] it was 18 nM.

Regarding `CC(=O)NC(C)C(=O)NCc1cccc(-n2nc(C(C)(C)C)cc2NC(=O)Nc2ccccc2)c1` (stereo not given), the 50% inhibitory concentration (IC50) in data set [1] was found to be 480 nM; in [2], 168 nM.

Regarding `CC(=O)NC1(C(=O)NCc2cccc(-n3nc(C(C)(C)C)cc3NC(=O)Nc3ccccc3)c2)CCCC1`, the IC50 was determined as 4550 nM in [1] and 715 nM in [2].

Consider `CC(C)(C)c1cc(NC(=O)Nc2ccccc2)n(-c2cccc(CNC(=O)CNS(C)(=O)=O)c2)n1`, for which the half-inhibitory concentration (IC50) amounted to 649 nM in [1] and 108 nM in data set [2].

In the case of `CC(=O)NCC(=O)N(C)Cc1cccc(-n2nc(C(C)(C)C)cc2NC(=O)Nc2ccccc2)c1`, the half-inhibitory concentration (IC50) stood at 1600 nM in data set [1] and 211 nM in [2].

Turning to `CC(C)(C)c1cc(NC(=O)Nc2ccccc2)n(-c2cccc(CNC(=O)CN3CCCC3=O)c2)n1`, the IC50 in data set [1] was determined as 296 nM; in data set [2], 68 nM.

`CC(C)(C)c1cc(NC(=O)Nc2ccccc2)n(-c2cccc(CNC(=O)CN3CCOC3=O)c2)n1`: the half-inhibitory concentration (IC50) was 599 nM in data set [1] and 185 nM in data set [2].

On to `CC(C)(C)c1cc(NC(=O)Nc2ccccc2)n(-c2cccc(CNC(=O)Cn3ccccc3=O)c2)n1`, for which the inhibition at 10 µM at hERG (KCNH2) is 9%. The inhibition at 3 µM against CYP3A4 is 30%; against CYP2D6, 21%; against CYP1A2, 4%; on CYP2C9 it was 6%. Moreover, the Papp in [3] is 12.9 ×10⁻⁶ cm/s. Also, the IC50 stood at 63 nM in data set [1] and 16 nM in data set [2]. The same compound registered a solubility (kinetic) in [4] of 50 µM (≈ 24.9 µg/mL).

On to `CC(C)(C)c1cc(NC(=O)Nc2ccccc2)n(-c2cccc(CNC(=O)Cn3ccnc3)c2)n1`, for which the values for the 50% inhibitory concentration (IC50) in [1] and in data set [2] were 536 nM and 231 nM, respectively.

Consider `Cc1nccn1CC(=O)NCc1cccc(-n2nc(C(C)(C)C)cc2NC(=O)Nc2ccccc2)c1`, for which the 50% inhibitory concentration (IC50) in [1] was 677 nM; in data set [2] it was 132 nM.

With `CC(C)(C)c1cc(NC(=O)Nc2ccccc2)n(-c2cccc(CNC(=O)Cn3cccn3)c2)n1`, the figures for the IC50 in [1] and in data set [2] were 135 nM and 48.8 nM, respectively.

With `Cc1ccn(CC(=O)NCc2cccc(-n3nc(C(C)(C)C)cc3NC(=O)Nc3ccccc3)c2)n1`, the inhibition at 10 µM on hERG (KCNH2) was found to be 3%. Also, the inhibition at 3 µM at CYP3A4 worked out at 26%; at CYP2D6, 18%; at CYP1A2 it was 4%; at CYP2C9, 5%. The compound also gave a Papp in data set [3] of 4.8 ×10⁻⁶ cm/s. Also, the IC50 worked out at 201 nM in data set [1] and 27.9 nM in [2]. Further, in data set [4], the kinetic solubility is 100 µM (≈ 48.6 µg/mL).

For the compound `Cc1cc(C)n(CC(=O)NCc2cccc(-n3nc(C(C)(C)C)cc3NC(=O)Nc3ccccc3)c2)n1`, the values for the IC50 in [1] and in [2] were 331 nM and 78.2 nM, respectively.

Turning to `CC(C)(C)c1cc(NC(=O)Nc2ccccc2)n(-c2cccc(CNC(=O)CCC(=O)O)c2)n1`, the IC50 in data set [1] is 393 nM; in [2], 37 nM.

`CC(C)(CC(=O)NCc1cccc(-n2nc(C(C)(C)C)cc2NC(=O)Nc2ccccc2)c1)C(=O)O`: the concentration for half-maximal inhibition (IC50) in data set [1] came to 3680 nM; in [2] it was 39 nM.

With `CC(C)(C)c1cc(NC(=O)Nc2ccccc2)n(-c2cccc(CNC(=O)C3C[C@H]3C(=O)O)c2)n1` (stereo not given in full), the half-maximal inhibitory concentration (IC50) worked out at 1100 nM in data set [1] and 30 nM in data set [2].

For `CC(C)(C)c1cc(NC(=O)Nc2ccccc2)n(-c2cccc(CNC(=O)C3CCCC[C@H]3C(=O)O)c2)n1` (stereo not given in full), the values for the half-maximal inhibitory concentration (IC50) in [1] and in [2] were 3360 nM and 57 nM, respectively.

On to `CC(C)(C)c1cc(NC(=O)Nc2ccccc2)n(-c2cccc(CNC(=O)C3CC=CC[C@H]3C(=O)O)c2)n1` (stereo not given in full), for which the figures for the half-maximal inhibitory concentration (IC50) in data set [1] and in data set [2] were 737 nM and 14 nM, respectively.

Turning to `CC(C)(C)c1cc(NC(=O)Nc2cccc3ccccc23)n(-c2cccc(CNC(=O)CCC(=O)O)c2)n1`, the half-inhibitory concentration (IC50) in data set [1] was 6 nM; in [2], 5 nM.

The IC50 is the point on the concentration scale where inhibition reaches its midpoint. A lower IC50 goes with higher potency. For orientation: inhibition means the relative decrease from the control value, in per cent. The term Papp denotes a coefficient for how fast a substance crosses the barrier. Read a low Papp as slow passage. One may read the solubility (kinetic) as solubility judged after dilution from a stock solution rather than from solid.
